Tests used:
[1] = Selectivity index, ratio of GI50 for human HL-60 cells to GI50 for Trypanosoma brucei brucei 221a; format: toxicity; conditions: for selectivity ratio: HL-60 cells versus Trypanosoma brucei brucei 221a, read-out: RatioGI50
Summary of the method: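 Ratio of GI50 for HL-60 to GI50 for T. b. brucei, both from the resazurin growth assay.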

[2] = test system: Trypanosoma brucei brucei; assay: Trypanocidal activity against Trypanosoma brucei brucei 221a assessed as parasite growth inhibition measured after 24 hrs by resazurin dye based microplate reader analysis; format: functional
Summary of the method: (§1)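 Seeded at 1 × 10^4 mL-1 (T. b. brucei) or 5 × 10^4 mL-1 (HL-60) in Baltz medium with 16.7 % bovine serum and 0.9 % DMSO. Test compounds given as tenfold dilutions from 100 μM to 1 nM. Incubated at 37 °C, 5 % CO2. Resazurin added after 24 h, then a further 48 h. Absorbance read at 570/630 nm. GI50 obtained by linear interpolation; mean ± SD of three independent experiments.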

Huh-7 = assay: Cytotoxicity against human Huh-7 cells infected with luciferase-expressing Plasmodium berghei assessed as effect on cell confluency pretreated for 1 hr followed by parasite infection and measured 46 hrs post infection by alamar blue staining based analysis; format: toxicity; conditions: huh-7, 47 h
Summary of the method: (§2)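 Huh7 hepatoma cells in RPMI-1640 with 10 % FCS, seeded at 1 × 10^4 per well and left overnight. Seven compound concentrations, serially diluted from 10 mM DMSO stocks, applied 1 h before infection; DMSO vehicle control. PbGFP-Luciferase sporozoites from An. stephensi salivary glands added 1:1, plates spun 1800 × g for 5 min. Confluency by AlamarBlue at 46 hpi; parasite load by firefly luciferase at 48 hpi. IC50 from nonlinear regression.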

Plasmodium berghei = assay: Antiplasmodial activity against luciferase-expressing Plasmodium berghei infected in human Huh-7 cells assessed as reduction in parasitic load pretreated for 1 hr with cells followed by parasite infection and measured 48 hrs post infection by firefly luciferase assay; format: functional, organism-based; summary of the method: as §2
HL-60 = assay: Cytotoxicity against human HL-60 cells assessed as cell growth inhibition measured after 24 hrs by resazurin dye based microplate reader analysis; format: toxicity; conditions: hl-60, 24 h; summary of the method: as §1
Trypanosoma cruzi = assay: Antitrypanosomal activity against trypomastigote form of Trypanosoma cruzi Dm28c expressing beta-galactosidase using chlorophenol red beta-D-galactopyranoside as enzyme substrate measured after 24 hrs by colorimetric analysis; format: functional, organism-based

Compound	selectivity ratio [1]	GI50 [2] [µM]	further results
CC[C@H](C)[C@H]1O[C@]2(CC[C@@H]1C)C[C@@H]1C[C@@H](C/C=C(\C)[C@H](NC(=O)c3ccccc3)[C@@H](C)/C=C/C=C3\CO[C@@H]4[C@H](O)C(C)=C[C@@H](C(=O)O1)[C@]34O)O2	3.6	8.6	
CC[C@H](C)[C@H]1O[C@]2(CC[C@@H]1C)C[C@@H]1C[C@@H](C/C=C(\C)[C@H](NC(=O)C(C)C)[C@@H](C)/C=C/C=C3\CO[C@@H]4[C@H](O)[C@](C)(O)C=C(C(=O)O1)[C@]34O)O2	5.1	6.6	
CCCCCCCCCC(=O)N[C@H]1/C(C)=C/C[C@@H]2C[C@@H](C[C@]3(CC[C@H](C)[C@@H]([C@@H](C)CC)O3)O2)OC(=O)[C@@H]2C=C(C)[C@@H](O)[C@H]3OC/C(=C\C=C\[C@@H]1C)[C@]32O	3.2	9.3	
CC[C@H](C)[C@H]1O[C@]2(CC[C@@H]1C)C[C@@H]1C[C@@H](C/C=C(\C)[C@H](NC(C)=O)[C@@H](C)/C=C/C=C3\CO[C@@H]4[C@H](O)C(C)=C[C@@H](C(=O)O1)[C@]34O)O2	5.8	5.5	Activity (Huh-7): Non-Toxic; IC50 (Plasmodium berghei; Plasmodium berghei, Huh-7): 1.52 µM
CC[C@H](C)[C@H]1O[C@]2(CC[C@@H]1C)C[C@@H]1C[C@@H](C/C=C(\C)[C@H](NC(=O)C(C)C)[C@@H](C)/C=C/C=C3\CO[C@@H]4[C@H](O)C(C)=C[C@@H](C(=O)O1)[C@]34O)O2	3.3	10.2	
CCC(=O)N[C@H]1/C(C)=C/C[C@@H]2C[C@@H](C[C@]3(CC[C@H](C)[C@@H]([C@@H](C)CC)O3)O2)OC(=O)C2=C[C@@](C)(O)[C@@H](O)[C@H]3OC/C(=C\C=C\[C@@H]1C)[C@@]23O	4.3	8.1	
CC[C@H](C)[C@H]1O[C@]2(CC[C@@H]1C)C[C@@H]1C[C@@H](C/C=C(\C)[C@H](NC(=O)COC)[C@@H](C)/C=C/C=C3\CO[C@@H]4[C@H](O)C(C)=C[C@@H](C(=O)O1)[C@]34O)O2	2.3	14.4	
CC[C@H](C)[C@H]1O[C@]2(CC[C@@H]1C)C[C@@H]1C[C@@H](C/C=C(\C)[C@H](NC(=O)c3ccccc3)[C@@H](C)/C=C/C=C3\CO[C@@H]4[C@H](O)[C@](C)(O)C=C(C(=O)O1)[C@]34O)O2	7	4.3	
CC[C@H](C)[C@H]1O[C@]2(CC[C@@H]1C)C[C@@H]1C[C@@H](C/C=C(\C)[C@H](NC(=O)CCl)[C@@H](C)/C=C/C=C3\CO[C@@H]4[C@H](O)[C@](C)(O)C=C(C(=O)O1)[C@]34O)O2	67.2	0.064	
CC[C@H](C)[C@H]1O[C@]2(CC[C@@H]1C)C[C@@H]1C[C@@H](C/C=C(\C)[C@@H](O)[C@@H](C)/C=C/C=C3\CO[C@@H]4[C@H](O)[C@](C)(O)C=C(C(=O)O1)[C@]34O)O2	2.6	12.1	Activity (Huh-7): Non-Toxic; IC50 (Plasmodium berghei; Plasmodium berghei, Huh-7): 2.85 µM
CCCCCCCCCC(=O)N[C@H]1/C(C)=C/C[C@@H]2C[C@@H](C[C@]3(CC[C@H](C)[C@@H]([C@@H](C)CC)O3)O2)OC(=O)C2=C[C@@](C)(O)[C@@H](O)[C@H]3OC/C(=C\C=C\[C@@H]1C)[C@@]23O	7.8	4.1	
Cc1ccc(C(=O)Nc2ccc(S(=O)(=O)O)c3cc(S(=O)(=O)O)cc(S(=O)(=O)O)c23)cc1NC(=O)c1cccc(NC(=O)Nc2cccc(C(=O)Nc3cc(C(=O)Nc4ccc(S(=O)(=O)O)c5cc(S(=O)(=O)O)cc(S(=O)(=O)O)c45)ccc3C)c2)c1 [SURAMIN]	> 2780	0.036	
CC[C@H](C)[C@H]1O[C@]2(CC[C@@H]1C)C[C@@H]1C[C@@H](C/C=C(\C)[C@H](NC(=O)c3ccc(OC)c(OC)c3)[C@@H](C)/C=C/C=C3\CO[C@@H]4[C@H](O)[C@](C)(O)C=C(C(=O)O1)[C@]34O)O2	6.4	5	
CC[n+]1c(-c2ccccc2)c2cc(N)ccc2c2ccc(N)cc21 [HOMIDIUM BROMIDE]	67.4	0.086	
CC[C@H](C)[C@H]1O[C@]2(CC[C@@H]1C)C[C@@H]1C[C@@H](C/C=C(\C)[C@H](NC(=O)CCl)[C@@H](C)/C=C/C=C3\CO[C@@H]4[C@H](O)C(C)=C[C@@H](C(=O)O1)[C@]34O)O2	47.6	0.063	
CC[C@H](C)[C@H]1O[C@]2(CC[C@@H]1C)C[C@@H]1C[C@@H](C/C=C(\C)[C@H](NC(=O)C34CC5CC(CC(C5)C3)C4)[C@@H](C)/C=C/C=C3\CO[C@@H]4[C@H](O)[C@](C)(O)C=C(C(=O)O1)[C@]34O)O2	10.3	3	
CC[C@H](C)[C@H]1O[C@]2(CC[C@@H]1C)C[C@@H]1C[C@@H](C/C=C(\C)[C@@H](O)[C@@H](C)/C=C/C=C3\CO[C@@H]4[C@H](O)C(C)=C[C@@H](C(=O)O1)[C@]34O)O2 [IVM AGLYCONE]	5.8	6.1	Activity (Huh-7): Non-Toxic; IC50 (Plasmodium berghei; Plasmodium berghei, Huh-7): 5.45 µM
CCC(=O)N[C@H]1/C(C)=C/C[C@@H]2C[C@@H](C[C@]3(CC[C@H](C)[C@@H]([C@@H](C)CC)O3)O2)OC(=O)[C@@H]2C=C(C)[C@@H](O)[C@H]3OC/C(=C\C=C\[C@@H]1C)[C@]32O	4.3	7.4	
IVERMECTIN [listing 1 of 2 here]			GI50 (HL-60): 31.3 µM; RatioGI50 [1]: 2.1; EC50 (Trypanosoma cruzi): 10.4 µM; Activity (Huh-7): Non-Toxic; IC50 (Plasmodium berghei; huh-7): 0.911 µM
CC[C@H](C)[C@H]1O[C@]2(CC[C@@H]1C)C[C@@H]1C[C@@H](C/C=C(\C)[C@H](NC(=O)c3ccc(OC)c(OC)c3)[C@@H](C)/C=C/C=C3\CO[C@@H]4[C@H](O)C(C)=C[C@@H](C(=O)O1)[C@]34O)O2	5.6	5.8	
CC[C@H](C)[C@H]1O[C@]2(CC[C@@H]1C)C[C@@H]1C[C@@H](C/C=C(\C)[C@H](NC(=O)c3ccco3)[C@@H](C)/C=C/C=C3\CO[C@@H]4[C@H](O)[C@](C)(O)C=C(C(=O)O1)[C@]34O)O2	7	4.7	
CC[C@H](C)[C@H]1O[C@]2(CC[C@@H]1C)C[C@@H]1C[C@@H](C/C=C(\C)[C@H](NC(=O)c3ccc(OC)c(O)c3)[C@@H](C)/C=C/C=C3\CO[C@@H]4[C@H](O)[C@](C)(O)C=C(C(=O)O1)[C@]34O)O2	8	4.1	
CC[C@H](C)[C@H]1O[C@]2(CC[C@@H]1C)C[C@@H]1C[C@@H](C/C=C(\C)[C@H](NC(=O)C34CC5CC(CC(C5)C3)C4)[C@@H](C)/C=C/C=C3\CO[C@@H]4[C@H](O)C(C)=C[C@@H](C(=O)O1)[C@]34O)O2	1.6	19.1	
CC[C@H](C)[C@H]1O[C@]2(CC[C@@H]1C)C[C@@H]1C[C@@H](C/C=C(\C)[C@@H](O[C@H]3C[C@H](OC)[C@@H](O[C@H]4C[C@H](OC)[C@@H](O)[C@H](C)O4)[C@H](C)O3)[C@@H](C)/C=C/C=C3\CO[C@@H]4[C@H](O)[C@](C)(O)C=C(C(=O)O1)[C@]34O)O2	1.6	20	Activity (Huh-7): Non-Toxic; IC50 (Plasmodium berghei; Plasmodium berghei, Huh-7): 4.72 µM
CC[C@H](C)[C@H]1O[C@]2(CC[C@@H]1C)C[C@@H]1C[C@@H](C/C=C(\C)[C@H](NC(C)=O)[C@@H](C)/C=C/C=C3\CO[C@@H]4[C@H](O)[C@](C)(O)C=C(C(=O)O1)[C@]34O)O2	4.5	7.5	Activity (Huh-7): Non-Toxic; IC50 (Plasmodium berghei; Plasmodium berghei, Huh-7): 0.379 µM
CC[C@H](C)[C@H]1O[C@]2(CC[C@@H]1C)C[C@@H]1C[C@@H](C/C=C(\C)[C@H](NC(=O)c3ccco3)[C@@H](C)/C=C/C=C3\CO[C@@H]4[C@H](O)C(C)=C[C@@H](C(=O)O1)[C@]34O)O2	3.1	10.2	
IVERMECTIN [listing 2 of 2 here]		14.6	
CC[C@H](C)[C@H]1O[C@]2(CC[C@@H]1C)C[C@@H]1C[C@@H](C/C=C(\C)[C@H](NC(=O)COC)[C@@H](C)/C=C/C=C3\CO[C@@H]4[C@H](O)[C@](C)(O)C=C(C(=O)O1)[C@]34O)O2	1.8	18.2	
CC[C@H](C)[C@H]1O[C@]2(CC[C@@H]1C)C[C@@H]1C[C@@H](C/C=C(\C)[C@H](NC(=O)c3ccc(OC)c(O)c3)[C@@H](C)/C=C/C=C3\CO[C@@H]4[C@H](O)C(C)=C[C@@H](C(=O)O1)[C@]34O)O2	8.2	3.9	

From ChEMBL document CHEMBL5537124, “Unexpected rearrangement of ivermectin in the synthesis of new derivatives with trypanocidal and antiplasmodial activities” (Eur J Med Chem, 2024)
